Legend:
LOX IMVI = assay: Growth inhibition of human LOXIMVI cells at 10 uM relative to control; format: functional; conditions: read-out: GI
How it was run: (§1)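 Each cell line in a 60-line human tumour panel exposed to one 10 μM concentration. Growth inhibition percentage computed as 100 minus the percentage activity relative to control.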

HT-29 = assay: Growth inhibition of human HT-29 cells at 10 uM relative to control; format: functional; conditions: read-out: GI; how it was run: as §1
BT-549 = assay: Growth inhibition of human BT549 cells at 10 uM relative to control; format: functional; conditions: read-out: GI; how it was run: as §1
SF-295 = assay: Growth inhibition of human SF295 cells at 10 uM relative to control; format: functional; conditions: read-out: GI; how it was run: as §1
UACC-62 = assay: Growth inhibition of human UACC62 cells at 10 uM relative to control; format: functional; conditions: read-out: GI
How it was run: (§2)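 Single-dose screen across the 60-cell-line human tumor panel at 10 μM. Growth inhibition is reported as a percentage, taken as 100 minus the % growth relative to untreated control.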

RPMI-8226 = assay: Growth inhibition of human RPMI8226 cells at 10 uM relative to control; format: functional; conditions: read-out: GI; how it was run: as §1
HL-60(TB) = assay: Growth inhibition of human HL-60(TB) cells at 10 uM relative to control; format: functional; conditions: read-out: GI
How it was run: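 Single-dose screen at 10 μM across the 60-cell-line tumour panel. Percent growth inhibition = 100 minus percent growth activity relative to untreated control.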

MDA-MB-435 = assay: Growth inhibition of human MDA-MB-435 cells at 10 uM relative to control; format: functional; conditions: read-out: GI; how it was run: as §1
A498 = assay: Growth inhibition of human A498 cells at 10 uM relative to control; format: functional; conditions: read-out: GI; how it was run: as §1
K562 = assay: Growth inhibition of human K562 cells at 10 uM relative to control; format: functional; conditions: read-out: GI; how it was run: as §1
T47D = assay: Growth inhibition of human T47D cells at 10 uM relative to control; format: functional; conditions: read-out: GI; how it was run: as §2
U-251 = assay: Growth inhibition of human U251 cells at 10 uM relative to control; format: functional; conditions: read-out: GI; how it was run: as §2
EKVX = assay: Growth inhibition of human EKVX cells at 10 uM relative to control; format: functional; conditions: read-out: GI; how it was run: as §1
CCRF-CEM = assay: Growth inhibition of human CCRF-CEM cells at 10 uM relative to control; format: functional; conditions: read-out: GI; how it was run: as §1
SR = assay: Growth inhibition of human SR cells at 10 uM relative to control; format: functional; conditions: read-out: GI; how it was run: as §2
MOLT-4 = assay: Growth inhibition of human MOLT4 cells at 10 uM relative to control; format: functional; conditions: read-out: GI; how it was run: as §1
Mus musculus [1] = assay: Anticonvulsant activity in mouse assessed as protection against maximal electroshock-induced seizure at 1 mmol/kg, ip administered 30 min prior to maximal electroshock-challenge measured after 60 mins relative to control; format: functional
Mus musculus [2] = assay: Anticonvulsant activity in mouse assessed as protection against strychnine-induced seizure at 1 mmol/kg, ip administered 30 min prior to strychnine-challenge measured after 60 mins relative to control; format: functional
Mus musculus [3] = assay: Anticonvulsant activity in mouse assessed as protection against pentylenetetrazol-induced seizure at 1 mmol/kg, ip administered 30 min prior to pentylenetetrazol-challenge measured after 60 mins relative to control; format: functional
Mus musculus [4] = assay: Anticonvulsant activity in ip dosed mouse assessed as protection against pentylenetetrazol-induced seizure administered 30 min prior to pentylenetetrazol-challenge measured after 60 mins; format: functional
How it was run: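 Mice received several doses for quantification. ED50 taken as the dose protecting 50% of mice against pentylenetetrazol-induced seizures.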

[5] = Therapeutic index, ratio of LD50 for mouse to ED50 for pentylenetetrazol-induced seizure in mouse; format: organism-based; conditions: in vivo, read-out: Ratio LD50/ED50
How it was run: (§3)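 In mice, LD50 is the dose causing 50% mortality. ED50 is the dose protecting 50% of mice against pentylenetetrazole-induced seizures. Therapeutic index = LD50/ED50.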

[6] = Neurotoxicity in ip dosed mouse assessed as impaired motor coordination administered 30 mins prior to test by chimney test; format: toxicity, organism-based; conditions: in vivo
How it was run: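 Mice, Chimney test. TD50 is the dose that produces minimal neurological toxicity (impaired motor coordination) in 50% of animals, estimated from testing at several doses.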

Mus musculus [7] = species on record: Mus musculus; assay: Protective index, ratio of TD50 for mouse to ED50 for pentylenetetrazol-induced seizure in mouse; format: functional
How it was run: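 Mice. Index is TD50/ED50. TD50 is the dose causing minimal neurological toxicity in 50% of mice in the Chimney test. ED50 is the dose protecting 50% of mice against pentylenetetrazole-induced seizures. Both are estimated from testing at several doses.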

Mus musculus [8] = assay: Anticonvulsant activity in mouse assessed as protection against picrotoxin-induced seizure at 1 mmol/kg, ip administered 30 min prior to picrotoxin-challenge measured after 60 mins relative to control; format: functional
[9] = Toxicity in ip dose mouse assessed as mortality; format: organism-based; conditions: in vivo; how it was run: as §3
A549 = assay: Growth inhibition of human A549 cells at 10 uM relative to control; format: functional; conditions: read-out: GI; how it was run: as §1
SK-MEL-28 = assay: Growth inhibition of human SK-MEL-28 cells at 10 uM relative to control; format: functional; conditions: read-out: GI; how it was run: as §1
OVCAR-8 = assay: Growth inhibition of human OVCAR8 cells at 10 uM relative to control; format: functional; conditions: read-out: GI; how it was run: as §1
NCI-H23 = assay: Growth inhibition of human NCI-H23 cells at 10 uM relative to control; format: functional; conditions: read-out: GI; how it was run: as §1
HCC 2998 = assay: Growth inhibition of human HCC2998 cells at 10 uM relative to control; format: functional; conditions: read-out: GI; how it was run: as §1
SF-539 = assay: Growth inhibition of human SF539 cells at 10 uM relative to control; format: functional; conditions: read-out: GI; how it was run: as §1
NCI-H226 = assay: Growth inhibition of human NCI-H226 cells at 10 uM relative to control; format: functional; conditions: read-out: GI; how it was run: as §1
HCT-116 = assay: Growth inhibition of human HCT116 cells at 10 uM relative to control; format: functional; conditions: read-out: GI; how it was run: as §1
CAKI-1 = assay: Growth inhibition of human CAKI-1 cells at 10 uM relative to control; format: functional; conditions: read-out: GI; how it was run: as §1
SNB-75 = assay: Growth inhibition of human SNB75 cells at 10 uM relative to control; format: functional; conditions: read-out: GI; how it was run: as §2
PC-3 = assay: Growth inhibition of human PC3 cells at 10 uM relative to control; format: functional; conditions: read-out: GI; how it was run: as §1
NCI-H522 = assay: Growth inhibition of human NCI-H522 cells at 10 uM relative to control; format: functional; conditions: read-out: GI; how it was run: as §1
[10] = Growth inhibition of human Hs 578T cells at 10 uM relative to control; format: functional; conditions: read-out: GI; how it was run: as §1
UO-31 = assay: Growth inhibition of human UO31 cells at 10 uM relative to control; format: functional; conditions: read-out: GI; how it was run: as §2
SNB-19 = assay: Growth inhibition of human SNB19 cells at 10 uM relative to control; format: functional; conditions: read-out: GI; how it was run: as §2

SMILES | inhibition of growth at 10 µM (HT-29) | inhibition of growth at 10 µM (SF-295) | inhibition of growth at 10 µM (UACC-62) | inhibition of growth at 10 µM (RPMI-8226) | inhibition of growth at 10 µM (HL-60(TB)) | inhibition of growth at 10 µM (A498) | inhibition of growth at 10 µM (K562) | inhibition of growth at 10 µM (U-251) | inhibition of growth at 10 µM (EKVX) | inhibition of growth at 10 µM (CCRF-CEM) | inhibition of growth at 10 µM (MOLT-4) | Activity (Mus musculus [1]) | Activity (Mus musculus [2]) | Activity (Mus musculus [3]) | ED50 (Mus musculus [4]) | selectivity ratio [5] | TD50 at 0.5 h [6] | Ratio TD50/ED50 (Mus musculus [7]) | Activity (Mus musculus [8]) | LD50 [9] | other results
Cc1ccccc1-n1c(C)nc2cc(NC(=O)c3cccs3)ccc2c1=O | 11% | 6% | 8% | 8% | 19.2% | 9% | 12.8% | 12% | 11% | 12.2% | 25.6% | – | – | – | – | – | – | – | – | – | inhibition of growth at 10 µM (LOX IMVI): 4.2%; inhibition of growth at 10 µM (BT-549): 8%; inhibition of growth at 10 µM (MDA-MB-435): 6%; inhibition of growth at 10 µM (T47D): 7.8%; inhibition of growth at 10 µM (SR): 21%
Cc1ccccc1-n1c(C)nc2cc(/N=C/c3ccccc3)ccc2c1=O | – | – | – | – | – | – | – | – | – | – | – | 50% | 0% | 0% | – | – | – | – | – | – | –
Cc1ccc(S(=O)(=O)Nc2ccc3c(=O)n(-c4ccccc4C)c(C)nc3c2)cc1 | – | – | – | – | – | – | – | – | – | – | – | 0% | 0% | 66% | – | – | – | – | – | – | –
Cc1ccccc1-n1c(C)nc2cc(/N=C/c3ccc(Cl)cc3)ccc2c1=O | – | – | – | – | – | – | – | – | – | – | – | 100% | 0% | 100% | 350 µmol/kg | 4.6 | 890 µmol/kg | 2.54 | 50% | 1810 µmol/kg | –
Cc1ccccc1-n1c(C)nc2cc(/N=C/c3ccc(F)cc3)ccc2c1=O | – | – | – | – | – | – | – | – | – | – | – | 100% | 0% | 100% | 310 µmol/kg | 5.5 | 930 µmol/kg | 3 | 75% | 1710 µmol/kg | –
Cc1ccccc1-n1c(C)nc2cc(NS(=O)(=O)c3ccccc3)ccc2c1=O | 3% | 9% | 9% | 12% | 4% | 8% | 10% | 4% | 14.3% | 13% | 12.2% | – | – | – | – | – | – | – | – | – | inhibition of growth at 10 µM (A549): 5%; inhibition of growth at 10 µM (SK-MEL-28): 2.4%; inhibition of growth at 10 µM (OVCAR-8): 5.4%; inhibition of growth at 10 µM (NCI-H23): 5.2%; inhibition of growth at 10 µM (HCC 2998): 4%; inhibition of growth at 10 µM (SF-539): 4%; inhibition of growth at 10 µM (NCI-H226): 2.5%; inhibition of growth at 10 µM (HCT-116): 4%; inhibition of growth at 10 µM (CAKI-1): 4%; inhibition of growth at 10 µM (SNB-75): 14.8%; inhibition of growth at 10 µM (PC-3): 8%; inhibition of growth at 10 µM (NCI-H522): 2.2%; inhibition of growth at 10 µM [10]: 3.2%; inhibition of growth at 10 µM (UO-31): 13.6%; inhibition of growth at 10 µM (SNB-19): 4%

From ChEMBL document CHEMBL1955778, “Design and synthesis of novel 7-aminoquinazoline derivatives: antitumor and anticonvulsant activities” (Bioorg Med Chem Lett, 2012)
